The source made the active and inactive calls. No cut-off for these calls is given here. A value given as a limit tells only on which side of the number the result lay.

The species named for one data set is Rattus norvegicus. As to the kind of experiment: Ratio of ED50 for ulcerogenicity in 24-hrs starved Charles-River rat to ED50 for chronic antiinflammatory activity against adjuvant-induced arthritis in rat.
Settings: not given
Put shortly:
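Ratio of ulcerogenic UD50 to therapeutic ED50. UD50: single oral dose in 24 h-starved male Charles River rats, stomach lesions scored at 18 h. Therapeutic ED50: adjuvant-arthritic rats dosed orally days 14–22, with a ≥0.5 ml decrease in paw volume as the response. Both values were derived by probit analysis.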
Consider `COc1ccc2cc([C@H](C)C(=O)O)ccc2c1` [NAPROXEN], for which the “Ratio ED50” value stood at 13. On the same count and under the same terms, under `CCc1cccc2c3c([nH]c12)C(CC)(CC(=O)O)OCC3` (stereo not drawn) [ETODOLAC] stands 85. `CCCC1(CC(=O)O)OCCc2c1[nH]c1ccccc21` (stereo not drawn) [PRODOLIC ACID]: the “Ratio ED50” value was found to be 75. Same read-out and setting: under `CCCc1cccc2c3c([nH]c12)C(CC)(CC(=O)O)CCC3` (stereo not drawn) stands 24.

The test system of another data set is Rattus norvegicus. Description: Chronic antiinflammatory activity against adjuvant-induced arthritis in rat assessed as decrease in volume of paw at 10 mg/kg, po administered for 9 days starting 14 days after adjuvant injection and continued until day 22 by therapeutic test. It is filed as functional, organism-based. Also noted: dose 10 mg/kg.
Settings: not given
Put shortly: (§1)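 Adjuvant arthritis was induced in groups of six rats by injecting Mycobacterium butyricum in mineral oil into the left hind foot pad. Oral dosing ran from day 14 to day 22 (nine doses). Injected-paw volume was measured by mercury displacement, and a decrease of ≥0.5 ml counted as a therapeutic effect. ED50 was derived by probit analysis of responder counts. The maximum screening dose was 100 mg/kg.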
In the case of `CCc1cccc2c3c([nH]c12)C(C)(CC(=O)O)CCCC3` (stereo not drawn), the result was inactive.

A further data set concerns Rattus norvegicus. Description: Chronic antiinflammatory activity against adjuvant-induced arthritis in rat assessed as decrease in volume of paw at 25 mg/kg, po administered for 9 days starting 14 days after adjuvant injection and continued until day 22 by therapeutic test. The class given is functional, organism-based. Details: dose 25 mg/kg.
Settings: not given
In outline: as §1
For `CC1(CC(=O)O)CCc2c1[nH]c1ccccc21` (stereo not drawn), the outcome was inactive. Same read-out and setting: next, `CCC1(CC(=O)O)CCCc2c1[nH]c1ccc(OC)cc21` (stereo not drawn): “inactive”.

Another data set has as its system Rattus norvegicus. As to the kind of experiment: Ratio of ED50 for acute antiinflammatory activity against carrageenan-induced paw edema in rat to ED50 for chronic antiinflammatory activity against adjuvant-induced arthritis in rat.
Settings: not given
(In general: Carrageenan injected into the paw causes an acute inflammation.)
On to `CCCc1cccc2c3c([nH]c12)C(CC)(CC(=O)O)CCC3` (stereo not drawn), for which the Ratio was 10.

Another data set concerns Rattus norvegicus. Description: Ulcerogenicity in po dosed 24-hrs starved Charles-River rat assessed as lesions on stomach administered as single dose measured after 18 hrs. It is filed as toxicity, organism-based. The note with it: in vivo. Put shortly: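 Male Charles River rats were starved 24 h and given a single oral dose. After 18 h they were killed by ether inhalation and their stomachs examined for lesions (erosion or ulcer). UD50, the dose producing lesions in 50% of rats, was derived by probit analysis.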
A word on the ED50: it is the midpoint of the dose-response relation. Take `COc1ccc2cc([C@H](C)C(=O)O)ccc2c1` [NAPROXEN]: the ED50 was 28 mg/kg. On the same count and under the same terms, next, `CCc1cccc2c3c([nH]c12)C(CC)(CC(=O)O)OCC3` (stereo not drawn) [ETODOLAC]: 60 mg/kg; `CCCC1(CC(=O)O)OCCc2c1[nH]c1ccccc21` (stereo not drawn) [PRODOLIC ACID]: 678 mg/kg; `CCCCC1C(=O)N(c2ccccc2)N(c2ccccc2)C1=O` [PHENYLBUTAZONE]: 100 mg/kg. In the case of `CCCc1cccc2c3c([nH]c12)C(CC)(CC(=O)O)CCC3` (stereo not drawn), the 50% effective dose (ED50) worked out at 24 mg/kg.

The subject of another data set is Rattus norvegicus. As to the kind of experiment: Chronic antiinflammatory activity against adjuvant-induced arthritis in po dosed rat assessed as decrease in volume of paw administered for 9 days starting 14 days after adjuvant injection and continued until day 22 by therapeutic test. The class given is functional.
Settings: not given
Put shortly: as §1
For the compound `CCc1cccc2c3c([nH]c12)C(CC)(CC(=O)O)CCCC3` (stereo not drawn), the ED50 is more than 50 mg/kg.

Take `CCC1(CC(=O)O)CCc2c1[nH]c1ccccc21` (stereo not drawn): the ED50 was found to be 100 mg/kg. Still for that read-out and setting: next, `CCc1cccc2c3c([nH]c12)C(CC)(CC(=O)O)CCC3` (stereo not drawn): 1.9 mg/kg; `CCCC1(CC(=O)O)CCCc2c1[nH]c1ccccc21` (stereo not drawn): 20 mg/kg; `COc1ccc2cc([C@H](C)C(=O)O)ccc2c1` [NAPROXEN]: 2.1 mg/kg. Still for that read-out and setting: under `CCC1(CC(=O)O)CCCc2c1[nH]c1c(C(C)C)cccc21` (stereo not drawn) stands 5.4 mg/kg; under `CCc1cccc2c3c([nH]c12)C(CC)(CC(=O)O)OCC3` (stereo not drawn) [ETODOLAC], 0.7 mg/kg; under `CCc1cccc2c3c([nH]c12)C(C)(CC(=O)O)CC3` (stereo not drawn), more than 50 mg/kg. Still for that read-out and setting: next, `CCCC1(CC(=O)O)OCCc2c1[nH]c1ccccc21` (stereo not drawn) [PRODOLIC ACID]: 9 mg/kg; `COc1ccc2[nH]c3c(c2c1)CCC(C(=O)O)C3` (stereo not drawn): 20 mg/kg. With `CCCCc1cccc2c3c([nH]c12)C(CC)(CC(=O)O)CCC3` (stereo not drawn), the ED50 came out at 4.2 mg/kg. Same read-out and setting: under `O=C(O)C1CCc2c([nH]c3ccc(Cl)cc23)C1` (stereo not drawn) stands 21.3 mg/kg. Same read-out and setting: next, `COc1ccc2c(c1)c(CC(=O)O)c(C)n2C(=O)c1ccc(Cl)cc1` [INDOMETHACIN]: 0.2 mg/kg. Still for that read-out and setting: next, `CCc1cccc2c3c([nH]c12)C(CC)(CC(=O)O)CC3` (stereo not drawn): 6.2 mg/kg; `CCCCC1C(=O)N(c2ccccc2)N(c2ccccc2)C1=O` [PHENYLBUTAZONE]: 5.4 mg/kg; `CCCc1cccc2c3c([nH]c12)C(CC)(CC(=O)O)CCC3` (stereo not drawn): 1.1 mg/kg. As for `CCC1(CC(=O)O)CCCc2c1[nH]c1ccccc21` (stereo not drawn), the ED50 was 3.3 mg/kg.

For the next data set, the system named is Rattus norvegicus. As to the kind of experiment: Chronic antiinflammatory activity against adjuvant-induced arthritis in rat assessed as decrease in volume of paw at 100 mg/kg, po administered for 9 days starting 14 days after adjuvant injection and continued until day 22 by therapeutic test.
Settings: not given
Also noted: dose 100 mg/kg. The class given is functional, organism-based. Put shortly:
as §1
On to `O=C(O)C1CCc2c([nH]c3ccccc23)C1` (stereo not drawn), for which the outcome was inactive. The same measure, in the same setting: next, `O=C(O)CC1CCCc2c1[nH]c1ccccc21` (stereo not drawn): “inactive”. Same read-out and setting: under `CC1(CC(=O)O)CCCc2c1[nH]c1ccccc21` (stereo not drawn) stands “inactive”.

The next data set relates to Rattus norvegicus. Description: Acute antiinflammatory activity in po dosed rat assessed as inhibition of carrageenan-induced paw edema. It is filed as functional.
Settings: not given
In the case of `CCc1cccc2c3c([nH]c12)C(CC)(CC(=O)O)OCC3` (stereo not drawn) [ETODOLAC], the ED50 stood at 10.2 mg/kg. In the case of `CCCC1(CC(=O)O)OCCc2c1[nH]c1ccccc21` (stereo not drawn) [PRODOLIC ACID], the ED50 worked out at 89.9 mg/kg.

For `COc1ccc2[nH]c3c(c2c1)CCC(C(=O)O)C3` (stereo not drawn), the ED50 is 12.7 mg/kg. Same read-out and setting: next, `O=C(O)C1CCc2c([nH]c3ccc(Cl)cc23)C1` (stereo not drawn): 10.2 mg/kg; `CCCc1cccc2c3c([nH]c12)C(CC)(CC(=O)O)CCC3` (stereo not drawn): 10.5 mg/kg.
